Measured values reported in ChEMBL document CHEMBL2062417, “Biotinylated quercetin as an intrinsic photoaffinity proteomics probe for the identification of quercetin target proteins” (Bioorg Med Chem, 2011).
Calls of active or inactive are those of the source.

Columns and labels:
[1] = biological target: RuvB-like 2 (Homo sapiens) (UniProt Q9Y230); assay: Binding affinity to RUVBL2 in human Jurkat cells at 150 uM followed by UV irradiation for 30 mins with Wood's glass filtered medium pressure mercury arc light after cell lysis measured after denaturing wash by SDS-PAGE based pull down assay
RuvB-like 2 (Homo sapiens), sequence (Q9Y230 whole entry): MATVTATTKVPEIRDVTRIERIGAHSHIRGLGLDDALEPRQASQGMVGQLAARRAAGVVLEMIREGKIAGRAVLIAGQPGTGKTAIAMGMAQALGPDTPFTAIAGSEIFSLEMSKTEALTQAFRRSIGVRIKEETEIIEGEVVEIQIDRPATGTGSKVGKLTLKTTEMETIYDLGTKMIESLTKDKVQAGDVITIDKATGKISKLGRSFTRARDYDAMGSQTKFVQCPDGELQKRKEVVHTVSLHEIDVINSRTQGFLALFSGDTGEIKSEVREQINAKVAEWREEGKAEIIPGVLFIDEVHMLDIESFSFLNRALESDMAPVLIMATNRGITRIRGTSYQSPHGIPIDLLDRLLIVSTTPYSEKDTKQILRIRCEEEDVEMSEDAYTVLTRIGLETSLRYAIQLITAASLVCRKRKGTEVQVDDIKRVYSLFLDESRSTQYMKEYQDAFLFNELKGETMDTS
Summary of the method: (§1)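 Jurkat cells were grown in RPMI with 10% FBS (about 15×10^6 cells) and treated 2 h with 150 μM BioQ in 3% aqueous DMSO. They were heat-shocked at 43 °C for 30 min, recovered 1 h at 37 °C, and UV-irradiated (320–400 nm, peak 365 nm, 30 min, 4 °C) before or after sonication lysis. Streptavidin-agarose capture ran 1 h. Beads were washed ≥3× with lysis buffer or 2% SDS Tris pH 7.4, boiled, run on 12% SDS-PAGE and silver-stained.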

[2] = biological target: Heat shock-related 70 kDa protein 2 (Homo sapiens) (UniProt P54652); assay: Binding affinity to HSPA2 in human Jurkat cells at 150 uM followed by UV irradiation for 30 mins with Wood's glass filtered medium pressure mercury arc light after cell lysis measured after denaturing wash by SDS-PAGE based pull down assay; summary of the method: as §1
Heat shock-related 70 kDa protein 2 (Homo sapiens), sequence (P54652 whole entry): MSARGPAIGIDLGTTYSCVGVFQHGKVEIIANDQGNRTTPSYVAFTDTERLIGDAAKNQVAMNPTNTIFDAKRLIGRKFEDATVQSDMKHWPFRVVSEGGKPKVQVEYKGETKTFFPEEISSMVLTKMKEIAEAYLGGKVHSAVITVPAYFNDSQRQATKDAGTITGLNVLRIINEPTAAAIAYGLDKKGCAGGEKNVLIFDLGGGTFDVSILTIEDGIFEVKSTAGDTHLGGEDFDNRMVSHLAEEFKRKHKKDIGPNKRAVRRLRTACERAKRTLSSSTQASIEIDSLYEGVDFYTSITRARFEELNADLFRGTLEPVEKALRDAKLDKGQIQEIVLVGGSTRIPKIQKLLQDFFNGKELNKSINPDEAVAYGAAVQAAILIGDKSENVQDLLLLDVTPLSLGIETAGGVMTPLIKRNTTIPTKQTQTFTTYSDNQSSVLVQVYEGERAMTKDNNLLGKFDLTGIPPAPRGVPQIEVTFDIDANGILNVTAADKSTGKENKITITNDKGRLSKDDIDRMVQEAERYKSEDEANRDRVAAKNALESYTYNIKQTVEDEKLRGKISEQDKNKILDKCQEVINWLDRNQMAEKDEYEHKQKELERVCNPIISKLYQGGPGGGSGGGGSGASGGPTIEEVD

[3] = biological target: Eukaryotic translation initiation factor 3 subunit F (Homo sapiens) (UniProt O00303); assay: Binding affinity to EIF3F in human Jurkat cells at 150 uM followed by UV irradiation for 30 mins with Wood's glass filtered medium pressure mercury arc light after cell lysis measured after denaturing wash by SDS-PAGE based pull down assay; summary of the method: as §1
Eukaryotic translation initiation factor 3 subunit F (Homo sapiens), sequence (O00303 whole entry): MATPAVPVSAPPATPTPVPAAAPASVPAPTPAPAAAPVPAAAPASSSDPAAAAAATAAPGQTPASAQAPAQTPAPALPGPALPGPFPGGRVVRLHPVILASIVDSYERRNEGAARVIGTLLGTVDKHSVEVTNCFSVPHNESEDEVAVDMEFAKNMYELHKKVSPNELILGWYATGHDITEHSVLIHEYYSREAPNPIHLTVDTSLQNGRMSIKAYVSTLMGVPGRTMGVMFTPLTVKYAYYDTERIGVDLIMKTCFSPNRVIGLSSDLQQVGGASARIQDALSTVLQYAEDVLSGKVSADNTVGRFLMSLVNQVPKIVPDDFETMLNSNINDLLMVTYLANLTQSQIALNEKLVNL

[4] = biological target: T1, Splicing factor 3B subunit 3 (Homo sapiens) (UniProt Q15393); assay: Binding affinity to SF3B3 in human Jurkat cells at 150 uM followed by UV irradiation for 30 mins with Wood's glass filtered medium pressure mercury arc light after cell lysis measured after denaturing wash by SDS-PAGE based pull down assay; summary of the method: as §1
T1 sequence (whole entry): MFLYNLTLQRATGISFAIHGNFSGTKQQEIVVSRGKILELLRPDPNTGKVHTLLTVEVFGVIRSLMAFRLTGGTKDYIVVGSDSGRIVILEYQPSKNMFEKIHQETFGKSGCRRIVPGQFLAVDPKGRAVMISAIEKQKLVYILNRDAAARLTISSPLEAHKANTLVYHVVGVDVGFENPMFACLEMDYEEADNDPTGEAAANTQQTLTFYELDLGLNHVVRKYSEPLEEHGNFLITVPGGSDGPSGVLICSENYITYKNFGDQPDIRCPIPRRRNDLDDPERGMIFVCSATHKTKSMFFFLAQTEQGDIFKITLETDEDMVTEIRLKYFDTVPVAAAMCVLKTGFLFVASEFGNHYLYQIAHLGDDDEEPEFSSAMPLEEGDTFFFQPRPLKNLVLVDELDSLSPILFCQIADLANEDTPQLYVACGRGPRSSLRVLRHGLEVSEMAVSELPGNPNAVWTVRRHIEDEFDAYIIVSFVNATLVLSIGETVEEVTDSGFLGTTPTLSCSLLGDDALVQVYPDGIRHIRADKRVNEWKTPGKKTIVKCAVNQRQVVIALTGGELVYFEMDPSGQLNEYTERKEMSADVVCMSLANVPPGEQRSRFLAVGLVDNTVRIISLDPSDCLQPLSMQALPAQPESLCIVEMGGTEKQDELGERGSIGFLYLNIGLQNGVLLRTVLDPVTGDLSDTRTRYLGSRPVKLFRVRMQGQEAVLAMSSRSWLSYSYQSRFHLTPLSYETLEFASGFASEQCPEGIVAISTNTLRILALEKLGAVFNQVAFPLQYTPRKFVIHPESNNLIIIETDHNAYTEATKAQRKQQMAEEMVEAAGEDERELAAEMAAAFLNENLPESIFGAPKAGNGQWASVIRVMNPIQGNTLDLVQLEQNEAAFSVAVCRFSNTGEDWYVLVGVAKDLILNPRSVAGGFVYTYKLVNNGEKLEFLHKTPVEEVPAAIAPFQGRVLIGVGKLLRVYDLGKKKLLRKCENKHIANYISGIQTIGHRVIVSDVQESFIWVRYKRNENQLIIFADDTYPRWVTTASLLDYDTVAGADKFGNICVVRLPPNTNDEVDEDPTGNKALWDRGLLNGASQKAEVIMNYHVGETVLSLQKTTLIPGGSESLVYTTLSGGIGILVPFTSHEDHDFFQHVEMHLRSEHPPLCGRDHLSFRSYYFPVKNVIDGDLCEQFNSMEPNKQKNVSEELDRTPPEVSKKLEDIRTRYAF

[5] = biological target: ATP synthase F(1) complex subunit beta, mitochondrial (Homo sapiens) (UniProt P06576); assay: Binding affinity to ATP5B in human Jurkat cells at 150 uM followed by UV irradiation for 30 mins with Wood's glass filtered medium pressure mercury arc light after cell lysis measured after denaturing wash by SDS-PAGE based pull down assay; summary of the method: as §1
ATP synthase F(1) complex subunit beta, mitochondrial (Homo sapiens), sequence (P06576 whole entry, one chain of several): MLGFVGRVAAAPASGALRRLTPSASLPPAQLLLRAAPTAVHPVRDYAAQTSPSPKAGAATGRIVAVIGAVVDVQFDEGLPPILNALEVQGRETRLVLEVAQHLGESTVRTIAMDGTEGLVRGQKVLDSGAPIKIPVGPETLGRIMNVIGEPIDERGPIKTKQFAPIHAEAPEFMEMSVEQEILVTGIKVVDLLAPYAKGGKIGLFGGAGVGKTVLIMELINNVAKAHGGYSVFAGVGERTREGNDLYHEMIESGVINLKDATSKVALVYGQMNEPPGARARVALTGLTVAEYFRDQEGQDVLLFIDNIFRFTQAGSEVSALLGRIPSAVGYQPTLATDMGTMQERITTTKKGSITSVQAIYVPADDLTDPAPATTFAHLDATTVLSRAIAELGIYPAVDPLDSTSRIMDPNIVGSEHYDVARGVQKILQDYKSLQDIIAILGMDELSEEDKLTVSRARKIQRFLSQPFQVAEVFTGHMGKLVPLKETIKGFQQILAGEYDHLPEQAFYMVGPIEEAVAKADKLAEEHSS

[6] = biological target: T1, Splicing factor 3B subunit 3 (Homo sapiens); assay: Binding affinity to SF3B3 in human Jurkat cells at 150 uM followed by UV irradiation for 30 mins with Wood's glass filtered medium pressure mercury arc light prior to cell lysis measured after denaturing wash by LC-MS/MS based pull down assay
Summary of the method: (§2)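 Silver-stained bands from cells irradiated before lysis were excised, destained, reduced with 10 mM DTT, alkylated with 50 mM iodoacetamide and digested with trypsin overnight. Peptides were extracted in 1% TFA/50% acetonitrile. Nano-C18 LC used a 2–50% acetonitrile gradient with 0.1% formic acid over 50 min at 260 nL/min, followed by MS/MS identification.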

[7] = biological target: Actin, cytoplasmic 1 (Homo sapiens) (UniProt P60709); assay: Binding affinity to ACTB in human Jurkat cells at 150 uM followed by UV irradiation for 30 mins with Wood's glass filtered medium pressure mercury arc light prior to cell lysis measured after denaturing wash by SDS-PAGE based pull down assay; summary of the method: as §1
[8] = biological target: Heat shock protein HSP 90-alpha (Homo sapiens) (UniProt P07900); assay: Binding affinity to HSP90AA1 in human Jurkat cells at 150 uM followed by UV irradiation for 30 mins with Wood's glass filtered medium pressure mercury arc light after cell lysis measured after denaturing wash by SDS-PAGE based pull down assay; summary of the method: as §1
[9] = biological target: T1, Splicing factor 3B subunit 3 (Homo sapiens); assay: Binding affinity to SF3B3 in human Jurkat cells at 150 uM followed by UV irradiation for 30 mins with Wood's glass filtered medium pressure mercury arc light prior to cell lysis measured after denaturing wash by SDS-PAGE based pull down assay; summary of the method: as §1
[10] = biological target: ATP synthase F(1) complex subunit alpha, mitochondrial (Homo sapiens) (UniProt P25705); assay: Binding affinity to ATP5A1 in human Jurkat cells at 150 uM followed by UV irradiation for 30 mins with Wood's glass filtered medium pressure mercury arc light after cell lysis measured after denaturing wash by SDS-PAGE based pull down assay; summary of the method: as §1
ATP synthase F(1) complex subunit alpha, mitochondrial (Homo sapiens), sequence (P25705 whole entry, one chain of several): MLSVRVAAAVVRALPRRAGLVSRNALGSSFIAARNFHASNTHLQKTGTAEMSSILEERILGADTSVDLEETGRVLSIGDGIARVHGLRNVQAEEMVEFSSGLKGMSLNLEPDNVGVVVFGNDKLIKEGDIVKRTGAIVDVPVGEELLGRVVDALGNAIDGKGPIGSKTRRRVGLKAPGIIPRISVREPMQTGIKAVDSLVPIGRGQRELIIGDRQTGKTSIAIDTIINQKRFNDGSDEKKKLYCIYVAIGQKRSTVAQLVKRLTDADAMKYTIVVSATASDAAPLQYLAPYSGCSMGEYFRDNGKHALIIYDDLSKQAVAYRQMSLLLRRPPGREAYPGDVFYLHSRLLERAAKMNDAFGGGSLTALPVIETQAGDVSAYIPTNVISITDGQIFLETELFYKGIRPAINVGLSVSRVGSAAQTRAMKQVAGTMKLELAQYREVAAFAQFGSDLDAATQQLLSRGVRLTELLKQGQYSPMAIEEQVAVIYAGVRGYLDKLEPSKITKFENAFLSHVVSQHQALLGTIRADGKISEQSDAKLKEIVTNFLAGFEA

[11] = biological target: ATP synthase F(1) complex subunit alpha, mitochondrial (Homo sapiens) (UniProt P25705); assay: Binding affinity to ATP5A1 in human Jurkat cells at 150 uM followed by UV irradiation for 30 mins with Wood's glass filtered medium pressure mercury arc light prior to cell lysis measured after denaturing wash by LC-MS/MS based pull down assay; summary of the method: as §2
[12] = biological target: Actin, cytoplasmic 1 (Homo sapiens) (UniProt P60709); assay: Binding affinity to ACTB in human Jurkat cells at 150 uM followed by UV irradiation for 30 mins with Wood's glass filtered medium pressure mercury arc light after cell lysis measured after denaturing wash by SDS-PAGE based pull down assay; summary of the method: as §1

Measured: Activity

O=C(CCCC[C@@H]1SC[C@@H]2NC(=O)N[C@@H]21)NCCOCCOCCNC(=O)COc1cc(O)c2c(=O)c(O)c(-c3ccc(O)c(O)c3)oc2c1
active: [1] | [2] | [3] | [4] | [5] | [6] | [7] | [8] | [9] | [10] | [11] | [12]
